Data reported in ChEMBL document CHEMBL1154968, “Tellimagrandin I, HCV invasion inhibitor from Rosae Rugosae Flos” (Bioorg Med Chem Lett, 2010).

Experiments:
Hepatitis C virus [1] = experiment: Antiviral activity against G envelope protein expressing HCV infected in HepG2 cells assessed as inhibition of viral invasion at 3 uM after 24 hrs by SEAP reporter gene assay; format: functional, Hepacivirus hominis; details: HepG2, 24 h
In short: (§1)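 HepG2 cells seeded at 9.0 × 10⁴ cells/mL in DMEM with 10% FBS were grown 24 h at 37 °C under 5% CO₂. Samples in DMSO were diluted in medium (final DMSO 1.0%) and added 1 h before inoculation. After a further 24 h, supernatant SEAP activity was read by fluorescence.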

Hepatitis C virus [2] = experiment: Antiviral activity against E1 and E2 envelope protein expressing HCV infected in HepG2 cells assessed as inhibition of viral invasion at 10 uM after 24 hrs by SEAP reporter gene assay; format: functional, Hepacivirus hominis; details: HepG2, 24 h; in short: as §1
Hepatitis C virus [3] = experiment: Antiviral activity against G envelope protein expressing HCV infected in HepG2 cells assessed as inhibition of viral invasion at 10 uM after 24 hrs by SEAP reporter gene assay; format: functional, Hepacivirus hominis; details: HepG2, 24 h; in short: as §1
Hepatitis C virus [4] = experiment: Antiviral activity against G envelope protein expressing HCV infected in HepG2 cells assessed as inhibition of viral invasion at 1 uM after 24 hrs by SEAP reporter gene assay; format: functional, Hepacivirus hominis; details: HepG2, 24 h; in short: as §1
Hepatitis C virus [5] = experiment: Antiviral activity against E1 and E2 envelope protein expressing HCV infected in HepG2 cells assessed as inhibition of viral invasion at 3 uM after 24 hrs by SEAP reporter gene assay; format: functional, Hepacivirus hominis; details: HepG2, 24 h; in short: as §1
Hepatitis C virus [6] = experiment: Antiviral activity against E1 and E2 envelope protein expressing HCV infected in HepG2 cells assessed as inhibition of viral invasion at 1 uM after 24 hrs by SEAP reporter gene assay; format: functional, Hepacivirus hominis; details: HepG2, 24 h; in short: as §1
[7] = Growth inhibition of human HepG2 cells at 10 uM; format: cell-based; details: read-out: GI

Row | SMILES | inhibition at 3 µM (Hepatitis C virus [1]) | inhibition at 10 µM (Hepatitis C virus [2]) | inhibition at 10 µM (Hepatitis C virus [3]) | inhibition at 1 µM (Hepatitis C virus [4]) | inhibition at 3 µM (Hepatitis C virus [5]) | inhibition at 1 µM (Hepatitis C virus [6]) | inhibition at 10 µM [7]
1 | O=C(OC[C@H]1OC(O)[C@H](OC(=O)c2cc(O)c(O)c(O)c2)[C@@H](OC(=O)c2cc(O)c(O)c(O)c2)[C@@H]1OC(=O)c1cc(O)c(O)c(O)c1)c1cc(O)c(O)c(O)c1 (stereo not given in full) | 40.7% | 43.7% | 51.2% | 16% | 20.8% | 9.1% | –
2 | O=C(O[C@@H]1O[C@@H]2COC(=O)c3cc(O)c(O)c(O)c3-c3c(cc(O)c(O)c3O)C(=O)O[C@H]2[C@H](OC(=O)c2cc(O)c(O)c(O)c2)[C@H]1OC(=O)c1cc(O)c(O)c(O)c1)c1cc(O)c(O)c(O)c1 [EUGENIIN] | 21.2% | 92.8% | 35.7% | 17.2% | 51.3% | 18.4% | –
3 | O=C1OC[C@H]2OC(O)[C@@H]3OC(=O)c4cc(O)c(O)c(O)c4-c4c(cc(O)c(O)c4O)C(=O)O[C@H]3[C@@H]2OC(=O)c2cc(O)c(O)c(O)c2-c2c1cc(O)c(O)c2O (stereo not given in full) [PEDUNCULAGIN] | 14.8% | 81.1% | 30.9% | 9.4% | 58.8% | 14.6% | –
4 | O=C(OC[C@H]1O[C@@H](OC(=O)c2cc(O)c(O)c(O)c2)[C@H](OC(=O)c2cc(O)c(O)c(O)c2)[C@@H](OC(=O)c2cc(O)c(O)c(O)c2)[C@@H]1OC(=O)c1cc(O)c(O)c(O)c1)c1cc(O)c(O)c(O)c1 [PENTAGALLOYL GLUCOSE] | 22.8% | 72.3% | 40.7% | 5% | 28.9% | 4.2% | –
5 | O=C(O[C@H]1[C@@H]2OC(=O)c3cc(O)c(O)c(O)c3-c3c(cc(O)c(O)c3O)C(=O)OC[C@H]2OC(O)[C@@H]1OC(=O)c1cc(O)c(O)c(O)c1)c1cc(O)c(O)c(O)c1 (stereo not given in full) [Tellimagrandin I] | – | – | – | – | – | – | 15.6%
